In PMC3646928 (Peptides, 2013):

Legend:
[1] = test system: protein-free HJ DNA; assay: Non-competitive HJ band shift; assay type: binding
[2] = test system: E. coli MG1655 cells; assay: Bacterial TUNEL assay; assay type: cell-based; conditions: highest concentration tested, 1.5 hours
Procedure, shortened: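 E. coli MG1655 grown as for MIC testing: overnight culture diluted 1:100 in Mueller Hinton broth, grown to OD600 0.08–0.1, then exposed to peptide for 1.5 h. Cells pelleted and resuspended in 1× PBS. TdT labels 3′-OH ends with fluorescein-dUTP; TOTO-3 counterstains DNA. Flow cytometry (488 nm FITC, 633 nm APC; 50,000 events). TUNEL-positive expressed as fraction of TOTO-3-positive cells, normalized to DMSO-treated cells.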

| Substance | shift of protein-free HJ DNA in EMSA (specific shift) [1] | TUNEL-positive cells [2] [%] |
| --- | --- | --- |
| KWWRGGRWWK | caused a change in the mobility of protein-free HJ DNA similar to shifts seen with (WRWYCR)2 | – |
| WRWYCR | – | 75.6 ± 2.2 |
| WRWYGGYWRW | Neither WRWYGGYWRW nor WYCRGGRCYW caused specific shifts at low peptide concentrations | – |
| WYCRGGRCYW | Neither WRWYGGYWRW nor WYCRGGRCYW caused specific shifts at low peptide concentrations | – |
